In ChEMBL document CHEMBL4342467, “Discovery of a Novel Dual-Target Inhibitor of ERK1 and ERK5 That Induces Regulated Cell Death to Overcome Compensatory Mechanism in Specific Tumor Types” (J Med Chem, 2020):
Activity calls are given as the source filed them. No cut-off for these calls is given here.

Assays:
[1] = target: Mitogen-activated protein kinase 3 (Homo sapiens) (UniProt P27361); assay: Inhibition of ERK1 (unknown origin) at 1 uM by Z'-Lyte assay relative to control
MKN-74 [2] = assay: Antiproliferative activity against human MKN74 cells assessed as reduction in cell viability measured after 24 hrs; type: functional, cell-based; settings: MKN-74, 24 h
HeLa [3] = assay: Antiproliferative activity against human HeLa cells assessed as reduction in cell viability measured after 24 hrs; type: functional, cell-based
[4] = target: Mitogen-activated protein kinase 7 (Homo sapiens) (UniProt Q13164); assay: Inhibition of ERK5 in human MKN74 cells harboring siRNA assessed as reduction in ERK5 phosphorylation at 0.5 uM by immunofluorescence assay; type: cell-based
Procedure, shortened: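 ERK1/2-specific or negative-control siRNA was transfected into MKN-74 cells for the indicated times, followed by compound at 0.5 μM. p-ERK1/2 and p-ERK5 puncta were detected by immunocytochemistry.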

[5] = target: Mitogen-activated protein kinase; ERK1/ERK2 (Homo sapiens) (UniProt P27361+P28482); assay: Inhibition of ERK1/2 in human MKN74 cells assessed as reduction in ERK1/2 phosphorylation at T202/Y204 residue at 0.5 uM measured up to 24 hrs by Western blot analysis; type: cell-based
[6] = target: MAPK3/MAPK7 (Homo sapiens) (UniProt P27361+Q13164); assay: Inhibition of ERK1/5 in human MKN74 cells assessed as reduction in c-MYC phosphorylation at S62 residue at 0.5 uM measured up to 24 hrs by Western blot analysis; type: cell-based
[7] = Effect on Ras/Raf/MEK/ERK signaling in human MKN74 cells assessed as change in MEK1/2 phosphorylation at S217/221 residue at 0.5 uM measured up to 24 hrs by Western blot analysis; type: cell-based
Procedure, shortened: (§1)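 MKN-74 cells exposed to 0.5 μM for 0, 6, 12 and 24 h. Ras, Raf, p-MEK1/2, MEK1/2, p-JNK, JNK, p-p38 and p38 immunoblotted, with GAPDH as loading control.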

[8] = Effect on Ras/Raf/MEK/ERK signaling in human MKN74 cells assessed as change in JNK phosphorylation at Thr183/Tyr185 residue at 0.5 uM measured up to 24 hrs by Western blot analysis; type: cell-based; procedure, shortened: as §1
[9] = Effect on Ras/Raf/MEK/ERK signaling in human MKN74 cells assessed as change in p38 phosphorylation at Thr180/Tyr182 residue at 0.5 uM measured up to 24 hrs by Western blot analysis; type: cell-based; procedure, shortened: as §1
MKN-74 [10] = assay: Induction of autophagy in human MKN74 cells transfected with GFP-mRFP-LC3 assessed as increase in LC3 puncta formation at 0.5 uM measured after 24 hrs by fluorescence microscopic analysis; type: functional, cell-based
Procedure, shortened: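 MKN-74 cells transfected with GFP-mRFP-LC3 plasmid, treated 24 h at 0.5 μM. GFP-LC3 puncta imaged by fluorescence microscopy.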

MKN-74 [11] = assay: Induction of autophagy in human MKN74 cells assessed as increase in LC3-2 expression at 0.5 uM measured up to 24 hrs by Western blot analysis; type: functional, cell-based
Procedure, shortened: (§2)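 MKN-74 cells treated with 0.5 μM; LC3 (LC3-II) and p62 levels analyzed by immunoblotting.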

MKN-74 [12] = assay: Induction of autophagy in human MKN74 cells assessed as increase in p62 degradation at 0.5 uM measured up to 24 hrs by Western blot analysis; type: functional, cell-based; procedure, shortened: as §2
MKN-74 [13] = assay: Induction of autophagy in human MKN74 cells assessed as increase in LC3-2 expression at 0.5 uM measured after 24 hrs in presence of autophagy inhibitor 3-methyladenine by Western blot analysis; type: functional, cell-based
Procedure, shortened: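 MKN-74 cells given 0.5 μM for 24 h with or without 3-MA; LC3 and p62 immunoblotted.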

MKN-74 [14] = assay: Cytotoxicity against human MKN74 cells harboring ATG5 siRNA assessed as reduction in cell viability at 0.5 uM by MTT assay; type: functional, cell-based
Procedure, shortened: (§3)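 MKN-74 cells transfected with ATG5-specific or negative-control siRNA for the indicated times, then treated with 0.5 μM. Viability read by MTT assay.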

MKN-74 [15] = assay: Cytotoxicity against human MKN74 cells harboring siRNA assessed as reduction in cell viability at 0.5 uM by MTT assay; type: functional, cell-based; procedure, shortened: as §3
HL-60 [16] = assay: Induction of cytoplasmic vacuolization in human HL60 cells; type: functional, cell-based
HL-60 [17] = assay: Antitumor activity against human HL60 cells xenografted in BALB/c mouse assessed as reduction in tumor volume at 50 mg/kg, po administered once daily for 16 days measured every 3 days during compound dosing; type: functional, organism-based
Procedure, shortened: (§4)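 Female nude mice bearing subcutaneous HL-60, MKN-74 or HeLa xenografts, 8 per group. Dosing was vehicle control or 50 mg/kg p.o. once daily for 16 days. Tumor volume followed over time, mean ± SEM.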

MKN-74 [18] = assay: Antitumor activity against human MKN74 cells xenografted in BALB/c mouse assessed as reduction in tumor volume at 50 mg/kg, po administered once daily for 16 days measured every 3 days during compound dosing; type: functional, organism-based; procedure, shortened: as §4
HeLa [19] = assay: Antitumor activity against human HeLa cells xenografted in BALB/c mouse assessed as reduction in tumor volume at 50 mg/kg, po administered once daily for 16 days measured every 3 days during compound dosing; type: functional, organism-based; procedure, shortened: as §4
MKN-74 [20] = assay: Antitumor activity against human MKN74 cells xenografted in BALB/c mouse assessed as reduction in Ki-67 positive cells at 50 mg/kg, po administered once daily for 16 days measured post-last dose by immunohistochemical analysis; type: functional, organism-based
Procedure, shortened: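 Tumors excised from control and 50 mg/kg p.o.-treated xenograft mice were immunostained for Ki-67, p-ERK1/2 and p-ERK5. Positive-cell percentage quantified and compared with control.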

Mus musculus = assay: In vivo inhibition of ERK1/2 in BALB/c mouse xenografted with human MKN74 cells assessed as reduction in ERK1/2 phosphorylation at 50 mg/kg, po administered once daily for 16 days measured post-last dose by Western blot analysis; type: functional, organism-based
Procedure, shortened: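 Two individual tumors excised from xenograft mice were lysed. ERK1/2, p-ERK1/2, ERK5 and p-ERK5 detected by western blot.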

[21] = AUC (0 to t) in Sprague-Dawley rat at 1 mg/kg, iv by LC-MS analysis; type: ADME, organism-based; settings: in vivo
Procedure, shortened: (§5)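 Rats, two groups of 3; single i.v. dose 1 mg/kg or oral dose 10 mg/kg. Plasma concentration-time profiles used to derive T1/2, Tmax, Cmax, AUC0-t, AUC0-∞ and oral bioavailability. Data from triplicate testing, ± standard deviation.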

[22] = AUC (0 to infinity) in Sprague-Dawley rat at 1 mg/kg, iv by LC-MS analysis; type: ADME, organism-based; parameters: dose 1 mg/kg, route intravenous, time infinity; settings: in vivo; procedure, shortened: as §5
[23] = Half life in Sprague-Dawley rat at 10 mg/kg, po by LC-MS analysis; type: ADME, organism-based; settings: in vivo; procedure, shortened: as §5
[24] = Cmax in Sprague-Dawley rat at 10 mg/kg, po by LC-MS analysis; type: ADME, organism-based; parameters: dose 10 mg/kg, route oral; settings: in vivo; procedure, shortened: as §5
[25] = Oral bioavailability in Sprague-Dawley rat at 10 mg/kg by LC-MS analysis; type: ADME, organism-based; settings: in vivo
Procedure, shortened: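 Two groups of rats (3 per group) received a single dose, either 1 mg/kg i.v. or 10 mg/kg p.o. Plasma concentrations were followed to derive Tmax, Cmax, T1/2, AUC and F. Data are from triple testing (± standard deviation).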

Sequence of Mitogen-activated protein kinase 7 (Homo sapiens) (Q13164 2-816 limits assumed): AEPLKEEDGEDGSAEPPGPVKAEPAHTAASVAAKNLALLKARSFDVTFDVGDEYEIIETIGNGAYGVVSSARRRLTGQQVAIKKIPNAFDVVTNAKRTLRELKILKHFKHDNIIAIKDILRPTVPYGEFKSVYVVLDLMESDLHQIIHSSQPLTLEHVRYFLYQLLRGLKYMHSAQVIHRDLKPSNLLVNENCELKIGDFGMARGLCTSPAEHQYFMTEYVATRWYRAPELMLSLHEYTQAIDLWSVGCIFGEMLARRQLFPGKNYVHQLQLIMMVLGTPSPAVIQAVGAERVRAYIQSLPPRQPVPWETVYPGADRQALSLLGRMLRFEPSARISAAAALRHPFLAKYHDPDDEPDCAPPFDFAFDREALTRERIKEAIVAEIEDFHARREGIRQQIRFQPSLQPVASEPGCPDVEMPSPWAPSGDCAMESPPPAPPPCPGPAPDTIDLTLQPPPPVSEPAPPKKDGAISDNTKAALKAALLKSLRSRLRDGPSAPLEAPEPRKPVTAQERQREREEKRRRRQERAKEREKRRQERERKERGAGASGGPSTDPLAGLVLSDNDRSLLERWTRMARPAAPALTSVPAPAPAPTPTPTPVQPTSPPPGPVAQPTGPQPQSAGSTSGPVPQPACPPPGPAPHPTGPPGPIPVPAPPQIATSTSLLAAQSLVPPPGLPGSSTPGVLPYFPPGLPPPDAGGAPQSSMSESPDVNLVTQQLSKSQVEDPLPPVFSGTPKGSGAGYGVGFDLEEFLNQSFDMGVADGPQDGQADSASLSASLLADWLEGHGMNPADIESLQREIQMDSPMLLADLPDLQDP
Sequence of Mitogen-activated protein kinase 3 (Homo sapiens) (P27361 whole entry): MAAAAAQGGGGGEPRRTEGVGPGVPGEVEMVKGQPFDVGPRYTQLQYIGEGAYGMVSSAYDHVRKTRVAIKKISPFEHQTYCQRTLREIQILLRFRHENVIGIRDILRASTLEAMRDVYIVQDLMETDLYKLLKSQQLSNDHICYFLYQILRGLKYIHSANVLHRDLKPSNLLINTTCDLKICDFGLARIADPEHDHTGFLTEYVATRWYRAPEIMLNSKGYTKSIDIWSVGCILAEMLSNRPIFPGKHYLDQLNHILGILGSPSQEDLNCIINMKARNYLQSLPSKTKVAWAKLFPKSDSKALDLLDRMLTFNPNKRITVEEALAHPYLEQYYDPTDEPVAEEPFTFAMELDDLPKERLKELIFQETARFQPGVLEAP
Sequence of Mitogen-activated protein kinase; ERK1/ERK2 (Homo sapiens) (P27361 whole entry, looked up): as the sequence (P27361 whole entry) above
Sequence of Mitogen-activated protein kinase; ERK1/ERK2 (Homo sapiens) (P28482 whole entry, looked up): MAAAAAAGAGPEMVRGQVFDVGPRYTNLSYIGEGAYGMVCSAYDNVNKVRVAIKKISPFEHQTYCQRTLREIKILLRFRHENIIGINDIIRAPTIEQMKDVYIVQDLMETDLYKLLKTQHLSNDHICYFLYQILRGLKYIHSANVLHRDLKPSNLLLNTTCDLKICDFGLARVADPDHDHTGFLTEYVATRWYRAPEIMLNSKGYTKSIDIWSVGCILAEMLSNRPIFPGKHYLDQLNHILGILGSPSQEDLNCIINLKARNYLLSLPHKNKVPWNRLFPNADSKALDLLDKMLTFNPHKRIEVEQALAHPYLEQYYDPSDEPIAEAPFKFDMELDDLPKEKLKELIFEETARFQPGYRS
Sequence of MAPK3/MAPK7 (Homo sapiens) (P27361 whole entry, looked up): as the sequence (P27361 whole entry) above
Sequence of MAPK3/MAPK7 (Homo sapiens) (Q13164 whole entry, looked up): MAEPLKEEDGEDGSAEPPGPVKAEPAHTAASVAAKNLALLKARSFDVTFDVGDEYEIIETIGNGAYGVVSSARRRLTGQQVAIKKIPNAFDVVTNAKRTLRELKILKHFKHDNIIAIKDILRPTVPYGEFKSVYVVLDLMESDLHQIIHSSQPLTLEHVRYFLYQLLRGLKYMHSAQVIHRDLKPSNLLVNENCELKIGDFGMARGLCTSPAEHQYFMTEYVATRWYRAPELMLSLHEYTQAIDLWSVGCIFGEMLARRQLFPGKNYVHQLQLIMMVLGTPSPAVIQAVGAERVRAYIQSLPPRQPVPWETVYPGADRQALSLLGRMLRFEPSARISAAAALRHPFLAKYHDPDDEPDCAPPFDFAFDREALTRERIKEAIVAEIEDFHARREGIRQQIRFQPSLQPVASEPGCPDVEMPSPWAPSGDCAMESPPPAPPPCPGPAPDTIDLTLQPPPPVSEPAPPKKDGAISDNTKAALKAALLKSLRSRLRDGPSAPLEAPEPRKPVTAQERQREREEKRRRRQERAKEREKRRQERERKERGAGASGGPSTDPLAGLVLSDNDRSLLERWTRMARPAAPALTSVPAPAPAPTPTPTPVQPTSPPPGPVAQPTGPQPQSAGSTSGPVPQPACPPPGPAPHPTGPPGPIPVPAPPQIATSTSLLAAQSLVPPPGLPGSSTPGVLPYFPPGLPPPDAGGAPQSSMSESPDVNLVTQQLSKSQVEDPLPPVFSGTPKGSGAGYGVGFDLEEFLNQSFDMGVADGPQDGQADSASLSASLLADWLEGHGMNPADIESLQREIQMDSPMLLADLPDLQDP

## NC(=O)c1c(NC(=O)c2ccccc2Cl)sc2c1CCN(C(=S)Nc1ccccc1Cl)C2
[1]
  inhibition: 93.5%
MKN-74 [2]
  IC50: 2550 nM
HeLa [3]
  IC50: > 50000 nM
[4]
  inhibition: Active
[5]
  inhibition: Active
[6]
  inhibition: Active
[7]
  Activity: inactive
[8]
  Activity: inactive
[9]
  Activity: inactive
MKN-74 [10]
  Activity: Active
MKN-74 [11]
  Activity: Active
MKN-74 [12]
  Activity: Active
MKN-74 [13]
  Activity: inactive
MKN-74 [14]
  Activity: inactive
MKN-74 [15]
  Activity: Active
HL-60 [16]
  Activity: inactive
HL-60 [17]
  Activity: Active
MKN-74 [18]
  Activity: Active
HeLa [19]
  Activity: inactive
MKN-74 [20]
  Activity: Active
Mus musculus
  inhibition: Active
[21]
  AUC(0-t): 1840 ng·h/mL
[22]
  AUC(0-inf): 1840 ng·h/mL
[23]
  half-life: 1.24 h
[24]
  Cmax: 1560 ng/mL
[25]
  bioavailability: 27.6%
